ChEMBL document CHEMBL1132575 (J Med Chem, 1999)

Columns and labels:
[1] = biological target: T1, 5-hydroxytryptamine receptor 1A (Homo sapiens, UniProt P08908); test: In vitro receptor binding affinity for cloned human 5-hydroxytryptamine 1A receptor
T1 sequence (P08908 whole entry): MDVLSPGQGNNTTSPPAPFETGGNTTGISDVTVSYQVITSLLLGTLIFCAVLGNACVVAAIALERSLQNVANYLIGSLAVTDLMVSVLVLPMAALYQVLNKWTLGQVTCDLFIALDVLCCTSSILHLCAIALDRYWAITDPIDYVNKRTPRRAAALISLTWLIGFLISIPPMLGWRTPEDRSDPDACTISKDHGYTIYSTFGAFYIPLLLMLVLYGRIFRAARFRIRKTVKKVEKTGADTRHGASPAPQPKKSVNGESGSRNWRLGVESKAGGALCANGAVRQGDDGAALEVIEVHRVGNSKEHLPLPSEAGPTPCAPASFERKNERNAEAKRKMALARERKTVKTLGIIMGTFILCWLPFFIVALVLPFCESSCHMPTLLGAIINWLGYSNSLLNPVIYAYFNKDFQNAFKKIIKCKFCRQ

[2] = biological target: T2, 5-hydroxytryptamine receptor 1D (Homo sapiens, UniProt P28221); test: In vitro receptor binding affinity for cloned human 5-hydroxytryptamine 1D receptor
Method in brief: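 Radioligand binding assay in cell lines expressing the human 5-HT1D receptor; affinity reported as Ki values. Further procedural detail is referenced to earlier work.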

[3] = biological target: T2, 5-hydroxytryptamine receptor 1D; test: Ability to inhibit forskolin-stimulated adenylate cyclase in a cell line expressing human 5-hydroxytryptamine 1D receptor; type: functional
[4] = biological target: 5-hydroxytryptamine receptor 1B (Homo sapiens, UniProt P28222); test: In vitro receptor binding affinity for cloned human 5-hydroxytryptamine 1B receptor
[5] = biological target: T2, 5-hydroxytryptamine receptor 1D; test: Intrinsic activity for 5-hydroxytryptamine 1D receptor; type: functional
Method in brief: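 Agonism measured as inhibition of forskolin-stimulated adenylyl cyclase in cell lines expressing the human 5-HT1D receptor.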

T2 sequence (P28221 whole entry): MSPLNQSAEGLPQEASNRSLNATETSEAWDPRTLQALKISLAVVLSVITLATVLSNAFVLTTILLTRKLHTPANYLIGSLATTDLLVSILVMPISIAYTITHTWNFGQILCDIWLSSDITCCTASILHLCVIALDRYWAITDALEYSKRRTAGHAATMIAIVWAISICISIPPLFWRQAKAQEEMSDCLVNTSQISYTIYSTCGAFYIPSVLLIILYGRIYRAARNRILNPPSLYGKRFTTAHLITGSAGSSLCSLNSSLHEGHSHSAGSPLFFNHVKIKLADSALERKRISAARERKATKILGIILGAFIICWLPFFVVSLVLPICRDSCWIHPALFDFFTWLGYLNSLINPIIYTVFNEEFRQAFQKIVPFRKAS
Sequence of 5-hydroxytryptamine receptor 1B (P28222 whole entry): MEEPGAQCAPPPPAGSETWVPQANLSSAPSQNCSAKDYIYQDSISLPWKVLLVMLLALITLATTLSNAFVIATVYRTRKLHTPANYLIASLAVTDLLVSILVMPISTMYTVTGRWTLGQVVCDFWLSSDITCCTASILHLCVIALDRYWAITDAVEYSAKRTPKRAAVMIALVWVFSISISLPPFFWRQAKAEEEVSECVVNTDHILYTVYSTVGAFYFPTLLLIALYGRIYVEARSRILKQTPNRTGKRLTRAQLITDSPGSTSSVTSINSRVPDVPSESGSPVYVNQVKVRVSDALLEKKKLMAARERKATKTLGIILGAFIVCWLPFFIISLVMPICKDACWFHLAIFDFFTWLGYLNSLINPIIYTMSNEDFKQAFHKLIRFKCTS

SMILES | Ki [2] | also measured
CN[C@@H]1CCc2[nH]c3ccc(C(N)=O)cc3c2C1 [FROVATRIPTAN] | […] | Ki [1]: 62 nM
CNCCc1c[nH]c2ccc(C(C)(C)C)cc12 | 0.45 nM | Ki [1]: 6.1 nM; EC50 [3]: 0.22 nM; Ki [4]: 1.9 nM; Emax [5]: 100%
CNS(=O)(=O)Cc1ccc2[nH]cc(CCN(C)C)c2c1 | – | Emax [5]: 93%
CN(C)CCc1c[nH]c2ccc(C(C)(C)C)cc12 | 0.44 nM | –
NCCc1c[nH]c2ccc(C3CCCC3)cc12 | 1.7 nM | –
CC(C)(C)c1ccc2[nH]cc(CCN)c2c1 | 0.6 nM | –
Cc1ccc2[nH]cc(CCN)c2c1 | 6.4 nM | –
CCCN(CCC)CCc1c[nH]c2ccc(C(C)(C)C)cc12 | 10.8 nM | –
NCCc1c[nH]c2ccc(C3CCCCC3)cc12 | 3.4 nM | –
CC(C)c1ccc2[nH]cc(CCN)c2c1 | 1.1 nM | –
CCc1ccc2[nH]cc(CCN)c2c1 | 3.7 nM | –
CCCNCCc1c[nH]c2ccc(C(C)(C)C)cc12 | 6.2 nM | –
CNS(=O)(=O)CCc1ccc2[nH]cc(C3CCN(C)CC3)c2c1 | 2.3 nM | Ki [1]: 45 nM; EC50 [3]: 1.6 nM; Ki [4]: 3.3 nM; Emax [5]: 100%
CN(C)CCc1c[nH]c2ccc(Cn3cncn3)cc12 | – | Emax [5]: 97%
